≈ marks a conversion by molar mass, not a printed value.
What was measured:
[1] = molecular target: T1, Leukotriene B4 receptor 1 (Homo sapiens, UniProt Q15722); experiment: Antagonist activity at BLT1 receptor expressed in human HL60 cells assessed as inhibition of LTB4-stimulated calcium flux after 30 mins; type: functional, cell-based, HL-60
In short: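 HL-60 cells grown in RPMI-1640 with 20% FBS were plated at 2.0 × 10^5 cells/ml with 1 μM retinoic acid. They were dye-loaded in HBSS/20 mM HEPES/5 mM probenecid (0.05% BSA in the replacement buffer) for 1 h at 37 C. Compound (5 × 10^-11 to 3 × 10^-6 M final) was added for 30 min at room temperature, then 0.5 μM LTB4. Fluorescence was read every 1.5 s for 100 s and peak increase scored as % inhibition versus DMSO control.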

Neutrophil = experiment: Inhibition of LTB4-stimulated human neutrophils migration after 30 mins by using CyQuant GR fluorescent dye; type: functional, cell-based
In short: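 Human blood neutrophils (95-97% pure, isolated over Lympholyte-poly) at 5 × 10^6 cells/mL were preincubated with compound (3 × 10^-12 to 1 × 10^-6 M final) for 30 min at 37 C. Migration toward 100 ng/mL LTB4 across a polycarbonate membrane ran 90 min at 37 C. Migrated cells were lysed with CyQuant GR and read at 480/520 nm. IC50 was taken from a sigmoidal fit of % inhibition.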

[2] = molecular target: T2, Leukotriene B4 receptor 2 (Homo sapiens, UniProt Q9NPC1); experiment: Antagonist activity at FLAG-tagged human BLT2 receptor expressed in HEK293 cells assessed as inhibition of LTB4-stimulated calcium mobilization preincubated for 10 mins before LTB4 challenge; type: functional, cell-based
T2 sequence (Q9NPC1 whole entry): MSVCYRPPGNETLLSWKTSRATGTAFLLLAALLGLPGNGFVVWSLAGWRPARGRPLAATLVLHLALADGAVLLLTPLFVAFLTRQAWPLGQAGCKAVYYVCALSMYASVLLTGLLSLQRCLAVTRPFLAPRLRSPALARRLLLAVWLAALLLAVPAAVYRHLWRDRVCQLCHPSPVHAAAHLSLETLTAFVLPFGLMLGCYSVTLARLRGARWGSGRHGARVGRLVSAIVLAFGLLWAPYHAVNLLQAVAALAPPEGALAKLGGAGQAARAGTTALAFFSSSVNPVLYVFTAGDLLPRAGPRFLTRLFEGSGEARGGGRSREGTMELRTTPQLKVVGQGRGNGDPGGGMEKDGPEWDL

Cytochrome P450 2C9 [3] = molecular target: T3, Cytochrome P450 2C9 (Homo sapiens, UniProt P11712); experiment: Inhibition of CYP2C9 by LC/MS method; type: ADME
[4] = Solubility of compound in small intestinal contents in the fed state at pH 5; type: ADME
In short: (§1)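 Solubility measured in simulated intestinal fluid at pH 5.0 (fed) or pH 6.5 (fasted), reported in μg/mL.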

[5] = molecular target: T4, Voltage-gated inwardly rectifying potassium channel KCNH2 (Homo sapiens, UniProt Q12809); experiment: Inhibition of human ERG expressed in CHO cells assessed as reduction of current amplitude
Cytochrome P450 2C9 [6] = molecular target: T3, Cytochrome P450 2C9; experiment: Inhibition of CYP2C9 fluorescence method; type: ADME
Cytochrome P450 3A4 = Cytochrome P450 3A4 (Homo sapiens, UniProt P08684); experiment: Inhibition of CYP3A4 fluorescence method; type: ADME
In short: (§2)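 High-throughput CYP panel covering 1A2, 2D6, 2C9, 2C19 and 3A4, using fluorogenic substrates. IC50 was determined in μM.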

[7] = Lipophilicity, log D of compound at pH 7.4; details: buffer
Cytochrome P450 1A2 = molecular target: T5, Cytochrome P450 1A2 (Homo sapiens, UniProt P05177); experiment: Inhibition of CYP1A2 by fluorescence method; type: ADME
T5 sequence (P05177 whole entry): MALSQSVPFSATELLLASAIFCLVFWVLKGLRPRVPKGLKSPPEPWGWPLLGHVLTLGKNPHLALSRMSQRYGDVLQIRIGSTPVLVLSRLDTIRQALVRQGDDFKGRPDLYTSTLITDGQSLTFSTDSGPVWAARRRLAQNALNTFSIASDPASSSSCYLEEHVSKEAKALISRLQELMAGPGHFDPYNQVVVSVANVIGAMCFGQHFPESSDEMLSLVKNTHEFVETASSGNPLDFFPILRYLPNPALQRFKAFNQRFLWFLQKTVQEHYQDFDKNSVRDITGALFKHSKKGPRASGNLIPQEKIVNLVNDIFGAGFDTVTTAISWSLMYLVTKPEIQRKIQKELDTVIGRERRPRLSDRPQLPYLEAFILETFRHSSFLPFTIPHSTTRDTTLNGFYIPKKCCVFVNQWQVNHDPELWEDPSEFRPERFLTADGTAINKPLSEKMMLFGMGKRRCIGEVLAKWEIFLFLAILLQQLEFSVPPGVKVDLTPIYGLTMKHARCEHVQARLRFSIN
In short: (§3)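 Cytochrome P450 high-throughput panel (1A2, 2D6, 2C9, 2C19, 3A4) using fluorogenic substrates; IC50 reported.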

[8] = molecular target: T4, Voltage-gated inwardly rectifying potassium channel KCNH2; experiment: Inhibition of human ERG expressed in CHO cells at 3 uM assessed as reduction of current amplitude
[9] = molecular target: T1, Leukotriene B4 receptor 1; experiment: Antagonist activity at FLAG-tagged human BLT1 receptor expressed in HEK293 cells assessed as inhibition of LTB4-stimulated calcium mobilization preincubated for 10 mins before LTB4 challenge; type: functional, cell-based
Cytochrome P450 2D6 = Cytochrome P450 2D6 (Homo sapiens, UniProt P10635); experiment: Inhibition of CYP2D6 fluorescence method; type: ADME; in short: as §2
[10] = Solubility of compound in small intestinal contents in the fasted state at pH 6.5; type: ADME; in short: as §1
Cytochrome P450 2C19 = Cytochrome P450 2C19 (Homo sapiens, UniProt P33261); experiment: Inhibition of CYP2C19 fluorescence method; type: ADME; in short: as §3
[11] = Oral bioavailability in Sprague-Dawley rat at 10 mg/kg, po; type: ADME, organism-based; details: in vivo
In short: (§4)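 Rat single-dose PK, n = 3, with oral dosing at 10 mg/kg and intravenous dosing at 2.5 or 5 mg/kg.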

[12] = Volume of distribution at steady state in Sprague-Dawley rat at 5 mg/kg, iv; type: ADME, organism-based; design: dose 5 mg/kg, route intravenous; details: in vivo, read-out: Vdss; in short: as §4
[13] = Half life in Sprague-Dawley rat at 10 mg/kg, po; type: ADME, organism-based; design: dose 10 mg/kg, route oral; details: in vivo; in short: as §4
[14] = Cmax in Sprague-Dawley rat at 10 mg/kg, po; type: ADME, organism-based; design: dose 10 mg/kg, route oral; details: in vivo; in short: as §4
[15] = Clearance in Sprague-Dawley rat at 5 mg/kg, iv; type: ADME, organism-based; design: dose 5 mg/kg, route intravenous; details: in vivo; in short: as §4
[16] = Tmax in Sprague-Dawley rat at 10 mg/kg, po; type: ADME, organism-based; design: dose 10 mg/kg, route oral; details: in vivo; in short: as §4
[17] = Half life in Sprague-Dawley rat at 5 mg/kg, iv; type: ADME, organism-based; design: dose 5 mg/kg, route intravenous; details: in vivo; in short: as §4
[18] = Homo sapiens, Neutrophil, 0.5 h, read-out: IC50

T3 sequence (P11712 whole entry): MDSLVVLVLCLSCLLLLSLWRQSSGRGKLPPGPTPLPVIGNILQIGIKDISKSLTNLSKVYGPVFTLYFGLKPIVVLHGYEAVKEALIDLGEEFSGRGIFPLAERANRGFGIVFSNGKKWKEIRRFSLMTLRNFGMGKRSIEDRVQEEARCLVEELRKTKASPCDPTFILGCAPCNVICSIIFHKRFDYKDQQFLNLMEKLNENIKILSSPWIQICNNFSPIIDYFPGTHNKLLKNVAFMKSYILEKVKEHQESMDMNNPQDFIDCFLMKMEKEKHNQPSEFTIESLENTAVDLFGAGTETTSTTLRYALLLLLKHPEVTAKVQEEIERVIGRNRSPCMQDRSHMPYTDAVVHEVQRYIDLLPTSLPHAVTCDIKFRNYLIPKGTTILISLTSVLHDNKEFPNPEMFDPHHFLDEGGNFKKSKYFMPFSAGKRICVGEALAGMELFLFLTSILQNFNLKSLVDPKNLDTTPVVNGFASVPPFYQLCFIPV
Cytochrome P450 2C19, sequence (P33261 whole entry): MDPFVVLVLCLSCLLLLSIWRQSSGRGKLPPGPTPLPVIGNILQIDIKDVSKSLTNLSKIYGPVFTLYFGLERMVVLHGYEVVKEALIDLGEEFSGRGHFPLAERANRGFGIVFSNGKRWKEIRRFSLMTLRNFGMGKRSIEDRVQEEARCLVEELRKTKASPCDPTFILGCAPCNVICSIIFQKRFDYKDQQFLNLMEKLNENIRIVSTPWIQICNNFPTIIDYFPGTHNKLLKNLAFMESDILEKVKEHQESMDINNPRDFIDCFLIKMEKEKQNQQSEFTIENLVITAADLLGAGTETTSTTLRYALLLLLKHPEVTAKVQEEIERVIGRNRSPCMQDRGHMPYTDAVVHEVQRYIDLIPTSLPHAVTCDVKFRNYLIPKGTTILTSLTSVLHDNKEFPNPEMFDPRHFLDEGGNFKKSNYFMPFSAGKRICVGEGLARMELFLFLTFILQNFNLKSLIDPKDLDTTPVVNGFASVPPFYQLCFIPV
Cytochrome P450 2D6, sequence (P10635 whole entry): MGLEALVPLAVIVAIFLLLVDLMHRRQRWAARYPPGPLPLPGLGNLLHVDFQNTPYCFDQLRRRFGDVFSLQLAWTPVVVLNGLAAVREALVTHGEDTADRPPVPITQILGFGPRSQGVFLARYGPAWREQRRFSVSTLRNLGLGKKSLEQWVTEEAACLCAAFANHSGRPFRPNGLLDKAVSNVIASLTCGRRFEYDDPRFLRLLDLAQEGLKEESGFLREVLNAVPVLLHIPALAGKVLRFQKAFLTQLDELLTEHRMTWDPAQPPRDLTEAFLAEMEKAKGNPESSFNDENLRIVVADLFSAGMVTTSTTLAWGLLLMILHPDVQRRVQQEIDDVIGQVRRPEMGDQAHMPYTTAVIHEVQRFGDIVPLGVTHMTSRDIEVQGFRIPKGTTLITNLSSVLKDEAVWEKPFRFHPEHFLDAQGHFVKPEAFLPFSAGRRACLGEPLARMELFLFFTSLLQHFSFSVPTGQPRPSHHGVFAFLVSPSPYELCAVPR
T4 sequence (Q12809 whole entry): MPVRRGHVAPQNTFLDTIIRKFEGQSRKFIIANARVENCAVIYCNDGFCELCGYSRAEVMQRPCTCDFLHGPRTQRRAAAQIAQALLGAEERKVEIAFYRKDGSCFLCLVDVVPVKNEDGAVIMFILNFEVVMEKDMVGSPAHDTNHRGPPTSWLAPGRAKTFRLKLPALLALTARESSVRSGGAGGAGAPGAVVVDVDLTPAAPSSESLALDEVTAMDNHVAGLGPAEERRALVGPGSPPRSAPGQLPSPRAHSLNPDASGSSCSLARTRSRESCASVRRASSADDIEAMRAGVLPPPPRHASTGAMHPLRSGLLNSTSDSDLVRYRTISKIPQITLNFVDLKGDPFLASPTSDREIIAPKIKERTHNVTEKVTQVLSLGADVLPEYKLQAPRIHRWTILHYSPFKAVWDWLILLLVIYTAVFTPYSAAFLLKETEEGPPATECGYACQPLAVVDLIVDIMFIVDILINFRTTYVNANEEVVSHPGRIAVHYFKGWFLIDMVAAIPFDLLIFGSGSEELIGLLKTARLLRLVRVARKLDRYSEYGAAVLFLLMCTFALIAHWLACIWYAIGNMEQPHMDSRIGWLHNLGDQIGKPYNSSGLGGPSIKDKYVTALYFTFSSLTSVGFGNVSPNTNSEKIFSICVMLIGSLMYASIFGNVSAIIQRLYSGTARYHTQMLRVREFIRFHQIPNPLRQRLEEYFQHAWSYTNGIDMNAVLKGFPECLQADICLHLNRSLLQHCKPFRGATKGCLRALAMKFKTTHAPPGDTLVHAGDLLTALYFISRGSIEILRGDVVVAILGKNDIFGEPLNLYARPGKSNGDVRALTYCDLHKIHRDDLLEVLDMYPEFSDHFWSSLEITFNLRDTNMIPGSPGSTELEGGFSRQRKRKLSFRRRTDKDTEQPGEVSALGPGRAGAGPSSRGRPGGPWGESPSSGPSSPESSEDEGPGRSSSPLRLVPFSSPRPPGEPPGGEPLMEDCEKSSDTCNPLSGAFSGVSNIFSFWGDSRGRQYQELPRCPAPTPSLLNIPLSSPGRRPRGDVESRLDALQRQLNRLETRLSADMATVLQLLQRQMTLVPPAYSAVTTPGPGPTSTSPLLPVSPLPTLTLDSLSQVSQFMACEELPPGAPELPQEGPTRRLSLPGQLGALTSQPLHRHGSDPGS
Cytochrome P450 3A4, sequence (P08684 whole entry): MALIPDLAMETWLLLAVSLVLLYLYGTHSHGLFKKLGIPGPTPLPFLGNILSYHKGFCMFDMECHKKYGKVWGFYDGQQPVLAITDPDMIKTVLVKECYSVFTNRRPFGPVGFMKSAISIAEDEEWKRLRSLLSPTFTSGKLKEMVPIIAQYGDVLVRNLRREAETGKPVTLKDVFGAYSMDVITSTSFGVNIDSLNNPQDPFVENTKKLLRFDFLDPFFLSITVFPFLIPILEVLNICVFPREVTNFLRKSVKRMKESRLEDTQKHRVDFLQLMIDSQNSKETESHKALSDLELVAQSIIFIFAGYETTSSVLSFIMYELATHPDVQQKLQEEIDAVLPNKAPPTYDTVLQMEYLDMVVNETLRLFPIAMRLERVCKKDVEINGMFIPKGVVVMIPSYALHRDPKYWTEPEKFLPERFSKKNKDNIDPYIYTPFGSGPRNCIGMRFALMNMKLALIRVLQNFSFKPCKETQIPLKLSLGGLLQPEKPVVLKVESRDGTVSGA
T1 sequence (Q15722 whole entry): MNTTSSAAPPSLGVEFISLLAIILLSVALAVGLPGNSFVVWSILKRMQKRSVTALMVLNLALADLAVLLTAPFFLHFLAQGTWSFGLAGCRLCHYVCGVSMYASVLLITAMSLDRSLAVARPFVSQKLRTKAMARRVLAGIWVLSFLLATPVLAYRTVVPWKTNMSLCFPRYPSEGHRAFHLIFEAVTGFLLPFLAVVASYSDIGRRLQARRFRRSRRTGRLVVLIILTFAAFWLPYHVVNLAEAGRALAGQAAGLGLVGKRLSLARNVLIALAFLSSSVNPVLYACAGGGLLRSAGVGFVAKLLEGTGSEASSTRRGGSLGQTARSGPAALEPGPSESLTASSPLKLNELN

Compound: O=C(O)CCCOc1cccc(CCCCCCOc2cc(-c3ccsc3)cc(-c3ccsc3)c2)c1CCC(=O)O
- IC50 ([1]; read-out: IC50): 0.58 nM

Compound: O=C(O)CCCOc1cccc(CCCCCCOc2cc(-c3cncnc3)cc(-c3ccc4c(c3)OCO4)c2)c1CCC(=O)O
- IC50 (Neutrophil; [18]): 0.2 nM
- IC50 ([1]; read-out: IC50): 0.38 nM

Compound: O=C(O)CCCOc1cccc(CCCCCCOc2cc(-c3ccc(F)cc3)cc(-c3ccc4c(c3)OCCO4)c2)c1CCC(=O)O
- IC50 ([1]; read-out: IC50): 60.2 nM

Compound: O=C(O)CCCOc1cccc(CCCCCCOc2cc(-c3ccsc3)cc(-c3ccnc(Cl)c3)c2)c1CCC(=O)O
- IC50 ([1]; read-out: IC50): 0.57 nM

Compound: O=C(O)CCCOc1cccc(CCCCCCOc2cc(-c3ccncc3)cc(-c3cccc(F)c3)c2)c1CCC(=O)O
- IC50 (Neutrophil; [18]): 0.2 nM
- IC50 ([1]; read-out: IC50): 0.18 nM

Compound: CCc1cc(C(C)=O)c(O)cc1OCCCCCC(C)(C)c1nn[nH]n1 [LY-255283]
- IC50 (Neutrophil; neutrophil): Not Active
- IC50 ([1]; hl-60): Not Active

Compound: O=C(O)CCCOc1cccc(CCCCCCOc2cc(-c3cccc(F)c3)cc(-c3ccc4[nH]ccc4c3)c2)c1CCC(=O)O
- IC50 ([1]; read-out: IC50): 14 nM

Compound: O=C(O)CCCOc1cccc(CCCCCCOc2cc(-c3ccccc3)cc(-c3ccc4c(c3)OCO4)c2)c1CCC(=O)O
- IC50 (Neutrophil; [18]): 0.7 nM
- IC50 ([1]; read-out: IC50): 0.58 nM

Compound: O=C(O)CCCOc1cccc(CCCCCCOc2cc(-c3ccccc3)cc(-c3ccccc3)c2)c1CCC(=O)O
- IC50 [2]: 628 nM
- IC50 (Cytochrome P450 2C9 [3]): > 12500 nM
- solubility [4]: 338 µg/mL (≈ 582 µM)
- IC50 [5]: > 3000 nM
- IC50 (Cytochrome P450 2C9 [6]): > 50000 nM
- IC50 (Cytochrome P450 3A4): > 7500 nM
- logD [7]: 0.7
- IC50 (Cytochrome P450 1A2): > 7500 nM
- INH [8]: Not Active
- IC50 [9]: 38.5 nM
- IC50 ([1]; read-out: IC50): 0.21 nM
- IC50 (Cytochrome P450 2D6): > 7500 nM
- solubility [10]: 27.3 µg/mL (≈ 47 µM)
- IC50 (Cytochrome P450 2C19): > 7500 nM

Compound: O=C(O)CCCOc1cccc(CCCCCCOc2cc(-c3ccc4c(c3)OCO4)cc(-c3ccccc3F)c2)c1CCC(=O)O
- solubility [4]: 38.1 µg/mL (≈ 59.3 µM)
- IC50 (Neutrophil; [18]): 7.67 nM
- IC50 (Cytochrome P450 2C9 [6]): 7600 nM
- IC50 (Cytochrome P450 3A4): > 7500 nM
- logD [7]: 2.44
- IC50 (Cytochrome P450 1A2): > 7500 nM
- INH [8]: Not Active
- IC50 ([1]; read-out: IC50): 0.61 nM
- IC50 (Cytochrome P450 2D6): > 7500 nM
- solubility [10]: 27.1 µg/mL (≈ 42.2 µM)
- IC50 (Cytochrome P450 2C19): > 7500 nM

Compound: O=C(O)CCCOc1cccc(CCCCCCOc2cc(-c3cncnc3)cc(-c3ccsc3)c2)c1CCC(=O)O
- IC50 (Neutrophil; [18]): 20 nM
- IC50 ([1]; read-out: IC50): 0.39 nM

Compound: O=C(O)CCCOc1cccc(CCCCCCOc2cc(-c3ccncc3)cc(-c3ccncc3)c2)c1CCC(=O)O
- IC50 [2]: 143 nM
- IC50 (Cytochrome P450 2C9 [3]): 900 nM
- solubility [4]: 61 µg/mL (≈ 105 µM)
- bioavailability [11]: 10%
- IC50 (Cytochrome P450 2C9 [6]): 340 nM
- IC50 (Cytochrome P450 3A4): > 7500 nM
- Vd [12]: 1.55 L/kg
- half-life [13]: 4.52 h
- Cmax [14]: 310 nM
- clearance [15]: 28.1 mL/min/kg
- logD [7]: 1.78
- IC50 (Cytochrome P450 1A2): > 7500 nM
- INH [8]: Not Active
- IC50 [9]: 71 nM
- IC50 ([1]; read-out: IC50): 0.07 nM
- IC50 (Cytochrome P450 2D6): > 7500 nM
- solubility [10]: 22.7 µg/mL (≈ 39 µM)
- Tmax [16]: 5 h
- IC50 (Cytochrome P450 2C19): > 7500 nM
- half-life [17]: 4.52 h

Compound: O=C(O)CCCOc1cccc(CCCCCCOc2cc(-c3ccccc3)cc(-c3ccsc3)c2)c1CCC(=O)O
- IC50 (Neutrophil; [18]): 0.2 nM
- IC50 ([1]; read-out: IC50): 0.36 nM

Compound: O=C(O)CCCOc1cccc(CCCCCCOc2cc(-c3ccc4c(c3)OCO4)cc(-c3ccc4c(c3)OCO4)c2)c1CCC(=O)O
- IC50 ([1]; read-out: IC50): 5.39 nM

Compound: O=C(O)CCCOc1cccc(CCCCCCOc2cc(-c3ccncc3)cc(-c3ccsc3)c2)c1CCC(=O)O
- IC50 ([1]; read-out: IC50): 0.2 nM

Compound: O=C(O)CCCOc1cccc(CCCCCCOc2cc(-c3ccc(F)cc3)cc(-c3ccc(F)cc3)c2)c1CCC(=O)O
- IC50 ([1]; read-out: IC50): 8.5 nM

Compound: O=C(O)CCCOc1cccc(CCCCCCOc2cc(-c3cncnc3)cc(-c3cncnc3)c2)c1CCC(=O)O
- IC50 ([1]; read-out: IC50): 5.35 nM

Compound: O=C(O)CCCOc1cccc(CCCCCCOc2cc(-c3ccc4c(c3)OCCO4)cc(-c3ccc4c(c3)OCCO4)c2)c1CCC(=O)O
- IC50 ([1]; read-out: IC50): 140 nM

Compound: COc1ccc(-c2cc(OCCCCCCc3cccc(OCCCC(=O)O)c3CCC(=O)O)cc(-c3ccc4c(c3)OCO4)c2)cc1
- IC50 ([1]; read-out: IC50): 3.27 nM

Compound: COc1ccc(-c2cc(OCCCCCCc3cccc(OCCCC(=O)O)c3CCC(=O)O)cc(-c3ccc(OC)cc3)c2)cc1
- IC50 ([1]; read-out: IC50): 31.1 nM

Compound: O=C(O)CCCOc1cccc(CCCCCCOc2cc(-c3ccncc3)cc(-c3ccc4c(c3)OCO4)c2)c1CCC(=O)O
- IC50 (Neutrophil; [18]): 0.1 nM
- IC50 ([1]; read-out: IC50): 0.22 nM

Source: ChEMBL document CHEMBL1158546, “Discovery of novel and potent leukotriene B4 receptor antagonists. Part 1” (J Med Chem, 2010)
